From ChEMBL document CHEMBL1128324, “Synthesis and antitumor activity of 4- and 5-substituted derivatives of isoquinoline-1-carboxaldehyde thiosemicarbazone” (1995) come the findings set out here.

“And” between values parts separate entries of the source, which are not always exact repeats. Identical values can stand only once.

Holding throughout (type): functional
Test [1] is filed under the species Mus musculus. The test is described as follows: The compound was tested for antineoplastic activity on the survival time of mice bearing L1210 leukemia. Average weight change of mice from onset to termination of therapy. In outline: (§1)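 CD2F1 mice bearing L1210 leukemia, 5-10 per group. Drug was given ip as a suspension twice daily (about 12 h apart) for 6 consecutive days, starting 24 h after tumor implantation. Mean survival counts only mice dying before day 60. Survivors beyond 60 days are scored as long-term. Body-weight change is measured from the start to the end of therapy.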

The species entered for test [2] is Mus musculus. The test is described as follows: The compound was tested for antineoplastic activity on the survival time of mice bearing L1210 leukemia. Optimum daily dosage of the compound.
The species named for test [3] is Mus musculus. The test is described as follows: The compound was tested for antineoplastic activity on the survival time of mice bearing L1210 leukemia.% T/C represents the ratio of the survival time of treated to control mice * 100.
The species entered for test [4] is Mus musculus. The test is described as follows: antineoplastic activity on the survival time of mice bearing L1210 leukemia.% T/C represents the ratio of the survival time of treated to control mice * 100. Put shortly:
(§2)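 L1210 leukemia-bearing CD2F1 mice, 5-10 per group, received the drug as an ip suspension once daily for 6 consecutive days, starting 24 h after tumor implantation. %T/C is treated over control survival time ×100. Average weight change is measured from the onset to the termination of treatment.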

The species entered for test [5] is Mus musculus. The test is described as follows: Survival time of mice(out of 5) bearing L1210 leukemia. Long term survivors are the number of mice that survived for >60 days relative to the total number of treated mice. In outline:
as §1

The species entered for test [6] is Mus musculus. As to the kind of experiment: antineoplastic activity on the survival time of mice bearing L1210 leukemia. Average weight change of mice from onset to termination of drug treatment. In outline:
as §2

The species named for test [7] is Mus musculus. As to the kind of experiment: The compound was tested for antineoplastic activity on the survival time of mice bearing L1210 leukemia. Average survival time includes only those mice that died prior to day 60. Put shortly:
as §1

The species entered for test [8] is Bos taurus. As to the kind of experiment: Effect on rate of glucuronidation of the hydroxyl group by bovine UDP-glucuronyltransferase. In outline:
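UDP formed during glucuronidation was measured by a coupled enzymatic assay, and the rate was calculated from NADH absorbance using an extinction coefficient of 6.22 × 10^6 cm2 mol-1. Test agents were dissolved in DMSO at final concentrations of 0.5 mM (hydroxyl-substituted pyridines) and 0.1 mM (hydroxyl-substituted isoquinolines). Model compounds lacking the thiosemicarbazone group were used because thiosemicarbazones interfere with the absorbance.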

For test [9], the species on record is Mus musculus. As to the kind of experiment: antineoplastic activity on the survival time of mice bearing L1210 leukemia. Daily dosage of the compound. Put shortly: as §2

Turning to `N/C(S)=N/N=C\c1ncc(N)c2ccccc12`, the Average weight in test [1] was -7.8%. Also, the Dose in [2] is 40 mg/kg. In addition, the T/C in [3] was 165%; in test [4], 177% and 174% and 162%. The Long-term survivors in [5] turned out to be 3. Also, in test [6], the Average weight change is 3.2% and 3.6% and 3%. This compound yielded an Average survival in test [7] of 13.5 days.
Consider `CNc1cnc(/C=N\N=C(\N)S)c2ccccc12`, for which the T/C in test [4] was 177% and 159% and 179%. The Average weight change in [6] was 1% and 3% and 8%.
`Cc1ccnc(C)c1O`: the Relative rate in test [8] stood at 0.81.
In test [8], `Cc1ccc(O)cn1` had a Relative rate of 0.59.
Take `Cc1nccc2c(O)cccc12`: in test [8], the Relative rate was determined as 1.
With `Cc1ncccc1O`, in test [8], the Relative rate turned out to be 0.65.
Still for that read-out and setting: next, `Cc1ncc(C)c2c(O)cccc12`: 0.08; `Oc1cccc2cnccc12`: 0.45.
Still for that read-out and setting: under `Cc1cc(C)c(O)cn1` stands 1.
On to `N/C(S)=N/N=C/c1ccc(N)cn1`, for which the Average weight in [1] is on record as -7.6%. Besides, in [2], the Dose turned out to be 20 mg/kg. The T/C in test [3] was 234%; in [4], 129% and 140% and 138%. Moreover, the Long-term survivors in [5] is 1. In addition, the Average weight change in [6] is -18% and -2.8% and 0%. Besides, in test [7], the Average survival was found to be 19.2 days.
Consider `N/C(S)=N/N=C\c1ncc(N2CCOCC2)c2c(N)cccc12`, for which the T/C in [4] is 138% and 141% and 149%. The Average weight change in [6] was 2% and 7.3% and 6.8%.
`NCCNc1cnc(/C=N\N=C(\N)S)c2ccccc12`: the T/C in test [4] is 145% and 120% and 116%. The Dose in test [9] is 60 mg/kg and 40 mg/kg and 20 mg/kg. For the same compound, the Average weight change in test [6] was -4.6% and -5%.

The T/C is the ratio of treated to control.
